{"source": "paper PMC9424334", "about": "(Biomolecules & Therapeutics, 2022)", "type_in_all_cases": "cell-based, human", "key": {"[1]": {"system": "cleaved caspase-3 in MM.1S and RPMI8226 cells", "test": "Immunoblotting for cleaved caspase-3", "details": "1000 nM", "summary_of_the_method": "(§1)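 Total lysates were made in RIPA buffer with protease/phosphatase inhibitors, quantified by BCA and immunoblotted, with chemiluminescence detection and GAPDH normalisation. Data are mean ± SEM; one-way ANOVA vs control.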"}, "[2]": {"system": "cyclin D1 and CDK4 in MM.1S and RPMI8226 cells", "test": "Immunoblotting for CDK4 and cyclin D1", "details": "MM.1S cells, higher concentration ranges, 24 h", "summary_of_the_method": "as §1"}, "[3]": {"system": "DACT family in MM.1S cells", "test": "Immunoblotting of DACT family expression", "details": "24 h", "summary_of_the_method": "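Total lysates were prepared in RIPA buffer with protease/phosphatase inhibitors and immunoblotted for DACT1, DACT2 and DACT3, normalised to GAPDH with chemiluminescence detection. Data are mean ± SEM.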"}, "[4]": {"system": "acetylation of histone H3, H4 and tubulin in MM.1S cells", "test": "Immunoblotting of acetylated proteins", "details": "30-1000 nM, 6 h", "summary_of_the_method": "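Histones were extracted afterwards, and acetylation of histone H3, H4 and tubulin was assessed by immunoblotting with chemiluminescence detection.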"}}}
{"compound": "O=C(CCCCCCC(=O)Nc1ccccc1)NO", "note": "[SAHA, Suberoylanilide hydroxamic acid]", "values": [{"measurement": "cleaved caspase-3", "setting": "[1]", "result": "only marginally increased"}, {"measurement": "expression level of CDK4 and Cyclin D1", "setting": "[2]", "result": "reduced"}, {"measurement": "protein expression of DACT3", "setting": "[3]; 3000 nM", "result": "significantly enhanced"}, {"measurement": "protein expression of DACT1 and DACT2", "setting": "[3]", "result": "not altered"}, {"measurement": "acetylation intensity of histone H3 and H4", "setting": "[4]", "result": "increased"}, {"measurement": "acetylation of tubulin", "setting": "[4]", "result": "increased"}]}
